From ChEMBL document CHEMBL1140187, “Anti-inflammatory cembranoids from the soft corals Sinularia querciformis and Sinularia granosa” (J Nat Prod, 2008)

Columns and labels:
RAW264.7 [1] = assay: Reduction of LPS-induced COX2 expression in mouse Raw264.7 cells at 10 uM preincubated for 5 mins before LPS challenge relative to control; assay type: functional; parameters: scale not given: the % may be the effect or the level left
Method in brief: (§1)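 RAW 264.7 murine macrophages grown in DMEM with 10% heat-inactivated FBS at 37 °C, 5% CO2, plated at 3 × 10^6 cells per 60 mm dish. Compound added 5 min before LPS (0.01 µg/mL), then 16 h incubation. Lysates were analysed by Western blot against iNOS and COX-2 (1:1000), with β-actin as loading control and ECL detection. Band IOD was expressed relative to the LPS-only control; one-way ANOVA with Student-Newman-Keuls test.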

[2] = Cytotoxicity against human Doay cells by MTT method; assay type: functional; settings: read-out: ED50
HEp-2 [3] = assay: Cytotoxicity against human Hep2 cells; assay type: functional, cell-based
HeLa [4] = assay: Cytotoxicity against human HeLa cells by MTT method; assay type: functional; settings: read-out: ED50
HeLa [5] = assay: Cytotoxicity against human HeLa cells; assay type: functional, cell-based
MCF7 [6] = assay: Cytotoxicity against human MCF7 cells by MTT method; assay type: functional; settings: MCF7, read-out: ED50
[7] = Cytotoxicity against human Doay cells; assay type: functional, cell-based
HEp-2 [8] = assay: Cytotoxicity against human Hep2 cells by MTT method; assay type: functional; settings: HEp-2, read-out: ED50
RAW264.7 [9] = assay: Reduction of LPS-induced iNOS expression in mouse Raw264.7 cells at 10 uM preincubated for 5 mins before LPS challenge relative to control; assay type: functional; parameters: scale not given: the % may be the effect or the level left; method in brief: as §1
MCF7 [10] = assay: Cytotoxicity against human MCF7 cells; assay type: functional, cell-based

Row | Compound | Activity (RAW264.7 [1]) | EC50 [2] | IC50 (HEp-2 [3]) | EC50 (HeLa [4]) | IC50 (HeLa [5]) | EC50 (MCF7 [6]) | IC50 [7] | EC50 (HEp-2 [8]) | Activity (RAW264.7 [9]) | IC50 (MCF7 [10])
1 | C=C1C(=O)O[C@]2(C)CC[C@@H]1C[C@H](O)[C@@]1(C)CC[C@H](O1)[C@](C)(O)CCC2=O | 17.4% | > 20 µg/mL | > 20 µg/mL | > 20 µg/mL | > 20 µg/mL | > 20 µg/mL | > 20 µg/mL | > 20 µg/mL | – | –
2 | C=C1C(=O)O[C@]2(C)CC[C@@H]1C[C@H](OC(C)=O)[C@@]1(C)CC[C@H](O1)[C@](C)(O)CCC2=O | 14% | > 20 µg/mL | > 20 µg/mL | > 20 µg/mL | > 20 µg/mL | > 20 µg/mL | > 20 µg/mL | > 20 µg/mL | 20.3% | –
3 | C=C1C(=O)O[C@]2(C)CC[C@@H]1C[C@H](O)[C@@]1(C)CC[C@H](O1)C(=C)CC[C@H]2OC(C)=O [GRANOSOLIDE A] | – | > 20 µg/mL | > 20 µg/mL | > 20 µg/mL | > 20 µg/mL | > 20 µg/mL | > 20 µg/mL | > 20 µg/mL | – | –
4 | C=C1C(=O)O[C@]2(C)CC[C@@H]1C[C@H](OC(C)=O)[C@@]1(C)CC[C@H](O1)C(=C)CC[C@H]2OC(C)=O [GRANOSOLIDE B] | – | > 20 µg/mL | > 20 µg/mL | > 20 µg/mL | > 20 µg/mL | > 20 µg/mL | > 20 µg/mL | > 20 µg/mL | – | –
5 | C=C1C(=O)O[C@]2(C)CC[C@@H]1C[C@H](O)[C@@]1(C)CC[C@H](OC(C)=O)[C@@](C)(CCC2=O)O1 [QUERCIFORMOLIDE A] | – | > 20 µg/mL | > 20 µg/mL | > 20 µg/mL | > 20 µg/mL | > 20 µg/mL | > 20 µg/mL | > 20 µg/mL | – | > 20 µg/mL
6 | C=C1C(=O)O[C@]2(C)CC[C@@H]1C[C@H](O)[C@@]1(C)CC[C@H](O1)[C@](C)(O)CC[C@H]2OC(C)=O [QUERCIFORMOLIDE B] | – | > 20 µg/mL | > 20 µg/mL | > 20 µg/mL | > 20 µg/mL | > 20 µg/mL | > 20 µg/mL | > 20 µg/mL | – | –
7 | C=C1C(=O)O[C@]2(C)CC[C@@H]1C[C@H](OC(C)=O)[C@@]1(C)CC[C@H](O1)[C@](C)(O)CC[C@H]2OC(C)=O [QUERCIFORMOLIDE C] | – | > 20 µg/mL | > 20 µg/mL | > 20 µg/mL | > 20 µg/mL | > 20 µg/mL | > 20 µg/mL | > 20 µg/mL | 23.7% | –
8 | C=C1C(=O)O[C@]2(C)CC[C@@H]1C[C@H](O)[C@@]1(C)CC[C@H](O1)[C@](C)(O)CC[C@H]2O [QUERCIFORMOLIDE D] | – | > 20 µg/mL | > 20 µg/mL | > 20 µg/mL | > 20 µg/mL | > 20 µg/mL | > 20 µg/mL | > 20 µg/mL | – | –
